# Results published in ChEMBL document CHEMBL3097989, “Antimicrobial activity of de novo designed cationic peptides against multi-resistant clinical isolates” (Eur J Med Chem, 2014).
# Where a SMILES comes first, the peptide text is derived from it.
# Columns and labels:
# [1] = tested on: Klebsiella pneumoniae; assay: Antibacterial activity against Klebsiella pneumoniae M9491 clinical isolate expressing blaMOX gene by microdilution test; type: functional
# Outline: (§1)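 MIC by standard broth microdilution following CLSI recommendations, in Mueller Hinton broth supplemented with Ca²⁺ (20-25mg/L) and Mg²⁺ (10-12.5mg/L); peptides tested against a panel of multi-resistant clinical isolates plus ATCC reference strains.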
# [2] = tested on: Klebsiella pneumoniae; assay: Antibacterial activity against Klebsiella pneumoniae PFAV3 by microdilution test; type: functional; outline: as §1
# [3] = tested on: Acinetobacter sp.; assay: Antibacterial activity against Acinetobacter sp. M7978 clinical isolate expressing blaIMP-1 gene by microdilution test; type: functional; outline: as §1
# [4] = tested on: Acinetobacter sp.; assay: Antibacterial activity against Acinetobacter sp. M5277 clinical isolate expressing blaPER gene by microdilution test; type: functional; outline: as §1
# [5] = tested on: Acinetobacter sp.; assay: Antibacterial activity against Acinetobacter sp. PFAV1 clinical isolate expressing blaOXA-51, blaOXA-58 and blaPER gene by microdilution test; type: functional; outline: as §1
# [6] = tested on: Acinetobacter sp.; assay: Antibacterial activity against Acinetobacter sp. M5179 clinical isolate expressing blaOXA-51 gene by microdilution test; type: functional; outline: as §1
# [7] = tested on: Acinetobacter sp.; assay: Antibacterial activity against Acinetobacter sp. M5282 clinical isolate expressing blaOXA-51 gene by microdilution test; type: functional; outline: as §1
# [8] = tested on: Acinetobacter sp.; assay: Antibacterial activity against Acinetobacter sp. M13523 clinical isolate expressing blaOXA-51 gene by microdilution test; type: functional; outline: as §1
# [9] = tested on: Pseudomonas aeruginosa; assay: Antibacterial activity against Pseudomonas aeruginosa M7712 clinical isolate expressing blaSPM gene by microdilution test; type: functional
# Outline: (§2)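 MIC by standard broth microdilution following CLSI recommendations, in Mueller Hinton broth supplemented with Ca²⁺ (20-25 mg/L) and Mg²⁺ (10-12.5 mg/L); ATCC reference strains included in the panel.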
# [10] = tested on: Pseudomonas aeruginosa; assay: Antibacterial activity against Pseudomonas aeruginosa M7525 clinical isolate expressing blaSPM gene by microdilution test; type: functional; outline: as §2
# [11] = tested on: Pseudomonas aeruginosa; assay: Antibacterial activity against Pseudomonas aeruginosa M5200 clinical isolate expressing blaVIM and blaGES-1 gene by microdilution test; type: functional; outline: as §2
# [12] = tested on: Pseudomonas aeruginosa; assay: Antibacterial activity against Pseudomonas aeruginosa M5109 clinical isolate expressing blaVIM and blaGES-1 gene by microdilution test; type: functional; outline: as §2
# [13] = tested on: Pseudomonas aeruginosa; assay: Antibacterial activity against Pseudomonas aeruginosa M13513 clinical isolate expressing blaKPC-2 gene by microdilution test; type: functional; outline: as §1
# [14] = tested on: Pseudomonas aeruginosa; assay: Antibacterial activity against Pseudomonas aeruginosa M7907 clinical isolate expressing blaPER gene by microdilution test; type: functional; outline: as §2
# [15] = tested on: Pseudomonas aeruginosa; assay: Antibacterial activity against Pseudomonas aeruginosa ATCC 27853 by microdilution test; type: functional; outline: as §1
# [16] = Toxicity in human RBC assessed as hemolytic activity relative to control; type: cell-based, Erythrocyte; settings: red blood cells (RBC), read-out: Activity
# Outline: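 Heparinized human whole blood diluted 3x in PBS and centrifuged 10 min at 1500 rpm, repeated three times. Cells resuspended to 10% (v/v), then diluted to about 0.5% (v/v). Peptides added at various concentrations for 30 min at 37 °C. Supernatant absorbance read at 550 nm. Lysis calculated against buffer (0%) and water (100%). Readings taken in triplicate and averaged.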
# [17] = tested on: Enterococcus gallinarum; assay: Antibacterial activity against Enterococcus gallinarum M2685 clinical isolate expressing vanC1 and vanA gene by microdilution test; type: functional; outline: as §1
# [18] = tested on: Enterococcus faecium; assay: Antibacterial activity against Enterococcus faecium M2664 clinical isolate expressing vanA gene by microdilution test; type: functional; outline: as §1
# [19] = tested on: Enterococcus faecium; assay: Antibacterial activity against Enterococcus faecium M2304 clinical isolate expressing vanA gene by microdilution test; type: functional; outline: as §1
# [20] = tested on: Enterococcus faecium; assay: Antibacterial activity against Enterococcus faecium M2619 clinical isolate expressing vanB gene by microdilution test; type: functional; outline: as §1
# [21] = tested on: Enterococcus faecalis; assay: Antibacterial activity against Enterococcus faecalis M6983 clinical isolate expressing vanA gene by microdilution test; type: functional; outline: as §1
# [22] = tested on: Enterococcus faecalis; assay: Antibacterial activity against Enterococcus faecalis M4449 clinical isolate expressing vanA gene by microdilution test; type: functional; outline: as §1
# [23] = tested on: Enterococcus faecalis; assay: Antibacterial activity against Enterococcus faecalis M6534 clinical isolate expressing vanB gene by microdilution test; type: functional; outline: as §1
# [24] = tested on: Enterococcus faecalis; assay: Antibacterial activity against Enterococcus faecalis ATCC 51299 clinical isolate expressing vanB gene by microdilution test; type: functional; outline: as §1
# [25] = tested on: Staphylococcus cohnii; assay: Antibacterial activity against Staphylococcus cohnii M6767 clinical isolate expressing mecA gene by microdilution test; type: functional; outline: as §2
# [26] = tested on: Staphylococcus warneri; assay: Antibacterial activity against Staphylococcus warneri M6823 clinical isolate expressing mecA gene by microdilution test; type: functional; outline: as §2
# [27] = tested on: Staphylococcus hominis; assay: Antibacterial activity against Staphylococcus hominis M2967 clinical isolate expressing mecA gene by microdilution test; type: functional; outline: as §2
# [28] = tested on: Staphylococcus saprophyticus; assay: Antibacterial activity against Staphylococcus saprophyticus M2981 clinical isolate expressing mecA gene by microdilution test; type: functional; outline: as §2
# [29] = tested on: Staphylococcus saprophyticus; assay: Antibacterial activity against Staphylococcus saprophyticus M4070 clinical isolate expressing mecA gene by microdilution test; type: functional; outline: as §2
# [30] = tested on: Staphylococcus epidermidis; assay: Antibacterial activity against Staphylococcus epidermidis M2921 clinical isolate expressing mecA gene by microdilution test; type: functional; outline: as §2
# [31] = tested on: Staphylococcus epidermidis; assay: Antibacterial activity against Staphylococcus epidermidis M2919 clinical isolate expressing mecA gene by microdilution test; type: functional; outline: as §2
# [32] = tested on: Staphylococcus epidermidis; assay: Antibacterial activity against Staphylococcus epidermidis M2923 by microdilution test; type: functional; outline: as §2
# [33] = tested on: Staphylococcus aureus; assay: Antibacterial activity against Staphylococcus aureus M6820 clinical isolate expressing mecA gene by microdilution test; type: functional; outline: as §2
# [34] = tested on: Staphylococcus aureus; assay: Antibacterial activity against Staphylococcus aureus M4046 clinical isolate expressing mecA gene by microdilution test; type: functional; outline: as §2
# [35] = tested on: Staphylococcus aureus; assay: Antibacterial activity against Staphylococcus aureus M6794 clinical isolate expressing mecA gene by microdilution test; type: functional; outline: as §2
# [36] = tested on: Staphylococcus aureus; assay: Antibacterial activity against Staphylococcus aureus P239 clinical isolate expressing ermC gene by microdilution test; type: functional; outline: as §2
# [37] = tested on: Staphylococcus aureus; assay: Antibacterial activity against Staphylococcus aureus P204 clinical isolate expressing ermA gene by microdilution test; type: functional; outline: as §2
# [38] = tested on: Staphylococcus aureus; assay: Antibacterial activity against Staphylococcus aureus P28 clinical isolate expressing ermA gene by microdilution test; type: functional; outline: as §2
# [39] = tested on: Staphylococcus aureus; assay: Antibacterial activity against Staphylococcus aureus P33 clinical isolate expressing msrA gene by microdilution test; type: functional; outline: as §2
# [40] = tested on: Escherichia coli; assay: Antibacterial activity against Escherichia coli M9209 clinical isolate expressing blaKPC-2 gene by microdilution test; type: functional; outline: as §1
# [41] = tested on: Escherichia coli; assay: Antibacterial activity against Escherichia coli PABC11 clinical isolate expressing blaCTX-M-2 gene by microdilution test; type: functional; outline: as §1
# [42] = tested on: Escherichia coli; assay: Antibacterial activity against Escherichia coli PCOS15 clinical isolate expressing blaPER-2 and blaTEM-1 gene by microdilution test; type: functional; outline: as §1
# [43] = tested on: Escherichia coli; assay: Antibacterial activity against Escherichia coli PNEU23 clinical isolate expressing blaOXA-GIII and blaTEM-1 gene by microdilution test; type: functional; outline: as §1
# [44] = tested on: Escherichia coli; assay: Antibacterial activity against Escherichia coli M7859 clinical isolate expressing blaCIT gene by microdilution test; type: functional; outline: as §1
# [45] = tested on: Escherichia coli; assay: Antibacterial activity against Escherichia coli M9884 by microdilution test; type: functional; outline: as §1
# [46] = tested on: Klebsiella pneumoniae; assay: Antibacterial activity against Klebsiella pneumoniae M9885 clinical isolate expressing blaKPC-2 gene by microdilution test; type: functional; outline: as §1
# [47] = tested on: Klebsiella pneumoniae; assay: Antibacterial activity against Klebsiella pneumoniae M13540 clinical isolate expressing blaKPC-2 gene by microdilution test; type: functional; outline: as §1
# [48] = tested on: Klebsiella pneumoniae; assay: Antibacterial activity against Klebsiella pneumoniae M7647 clinical isolate expressing blaVIM, blaCTX-M-2, blaTEM-1 and blaSHV-1 gene by microdilution test; type: functional; outline: as §1
# [49] = tested on: Klebsiella pneumoniae; assay: Antibacterial activity against Klebsiella pneumoniae M5825 clinical isolate expressing blaGES-3 and blaCTX-M-2 gene by microdilution test; type: functional; outline: as §1
smiles,measurement,setting,value
CC[C@H](C)[C@H](N)C(=O)N[C@@H](CC(C)C)C(=O)N[C@@H](CCCNC(=N)N)C(=O)N[C@@H](Cc1c[nH]c2ccccc12)C(=O)N1CCC[C@H]1C(=O)N[C@@H](Cc1c[nH]c2ccccc12)C(=O)N[C@@H](Cc1c[nH]c2ccccc12)C(=O)N1CCC[C@H]1C(=O)N[C@@H](Cc1c[nH]c2ccccc12)C(=O)N[C@@H](CCCNC(=N)N)C(=O)N[C@@H](CCCNC(=N)N)C(=O)N[C@@H](CCCCN)C(N)=O.Cl.Cl.Cl.Cl.Cl [OMIGANAN PENTAHYDROCHLORIDE] (H-ILRWPWWPWRRK-NH2),MIC90,[1],128 µg/mL
same,MIC90,[2],128 µg/mL
same,MIC90,[3],16 µg/mL
same,MIC90,[4],32 µg/mL
same,MIC90,[5],16 µg/mL
same,MIC90,[6],32 µg/mL
same,MIC90,[7],8 µg/mL
same,MIC90,[8],32 µg/mL
same,MIC90,[9],512 µg/mL
same,MIC90,[10],512 µg/mL
same,MIC90,[11],512 µg/mL
same,MIC90,[12],256 µg/mL
same,MIC90,[13],256 µg/mL
same,MIC90,[14],128 µg/mL
same,MIC90,[15],256 µg/mL
same,hemolysis,[16],10%
same,MIC90,[17],16 µg/mL
same,MIC90,[18],8 µg/mL
same,MIC90,[19],4 µg/mL
same,MIC90,[20],16 µg/mL
same,MIC90,[21],128 µg/mL
same,MIC90,[22],128 µg/mL
same,MIC90,[23],256 µg/mL
same,MIC90,[24],256 µg/mL
same,MIC90,[25],4 µg/mL
same,MIC90,[26],8 µg/mL
same,MIC90,[27],4 µg/mL
same,MIC90,[28],8 µg/mL
same,MIC90,[29],8 µg/mL
same,MIC90,[30],8 µg/mL
same,MIC90,[31],8 µg/mL
same,MIC90,[32],8 µg/mL
same,MIC90,[33],128 µg/mL
same,MIC90,[34],32 µg/mL
same,MIC90,[35],64 µg/mL
same,MIC90,[36],32 µg/mL
same,MIC90,[37],64 µg/mL
same,MIC90,[38],32 µg/mL
same,MIC90,[39],32 µg/mL
same,MIC90,[40],64 µg/mL
same,MIC90,[41],64 µg/mL
same,MIC90,[42],64 µg/mL
same,MIC90,[43],32 µg/mL
same,MIC90,[44],64 µg/mL
same,MIC90,[45],64 µg/mL
same,MIC90,[46],256 µg/mL
same,MIC90,[47],256 µg/mL
same,MIC90,[48],1020 µg/mL
same,MIC90,[49],64 µg/mL
